Source: ChEMBL document CHEMBL3603793, “Antimalarial activity of prodrugs of N-branched acyclic nucleoside phosphonate inhibitors of 6-oxopurine phosphoribosyltransferases” (Bioorg Med Chem, 2015)

Tests used:
[1] = Inhibition of Plasmodium falciparum HGXPRT by spectrophotometric assay
In short: (§1)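 Spectrophotometric assay at 25°C in 0.1 M Tris-HCl, 10 mM MgCl2, pH 7.4. PRib-PP was the variable substrate and guanine the fixed substrate at a saturating 60 μM. Values are apparent Ki, since only one concentration of the second substrate was used, calculated from Km(app) = Km(1+[I]/Ki(app)).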

[2] = target: T1, Hypoxanthine-guanine phosphoribosyltransferase (Homo sapiens, UniProt P00492); test: Inhibition of human HGPRT by spectrophotometric assay; in short: as §1
T1 sequence (P00492 whole entry): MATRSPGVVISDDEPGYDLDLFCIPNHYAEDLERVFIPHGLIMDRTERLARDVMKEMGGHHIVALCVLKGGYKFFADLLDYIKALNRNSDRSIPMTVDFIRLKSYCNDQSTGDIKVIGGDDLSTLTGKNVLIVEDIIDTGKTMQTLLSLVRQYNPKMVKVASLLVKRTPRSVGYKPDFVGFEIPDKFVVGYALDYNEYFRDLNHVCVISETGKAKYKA

Plasmodium falciparum [3] = test: Antimalarial activity against chloroquine-resistant Plasmodium falciparum W2 infected in erythrocytes assessed as inhibition of [3H]-hypoxanthine incorporation after 6 days; type: functional, organism-based
[4] = Cytotoxicity against human C32 cells after 4 days; type: cell-based
In short: (§2)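 Cells seeded in 96-well plates at 7,500 (A549) or 15,000 (C32, C32-TG) per well; compounds added at serial dilutions 24 h later. Incubated four days at 37°C, then trypsinized and counted with a Coulter Counter. CC50 is the concentration giving 50% proliferation versus untreated cells, obtained by extrapolation; mean ± SEM of two or three independent tests.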

[5] = Cytotoxicity against human A549 cells after 4 days; type: cell-based; in short: as §2
[6] = Cytotoxicity against human HGPRT-deficient thioguanine-resistant C32TG cells after 4 days; type: cell-based; in short: as §2
Plasmodium falciparum [7] = test: Antimalarial activity against chloroquine-sensitive Plasmodium falciparum D6 infected in erythrocytes assessed as inhibition of [3H]-hypoxanthine incorporation after 6 days; type: functional, organism-based

For `Nc1nc2c(ncn2CCN(CCOCc2ccccc2)CCP(=O)(O)O)c(=O)[nH]1`, the Ki [1] was 2.4 µM and the Ki [2] was 1.9 µM.
`Nc1nc2c(ncn2CCN(CCP(=O)(O)O)CC(O)CO)c(=O)[nH]1` (configuration not stated) showed a Ki [1] of 0.6 µM and a Ki [2] of 0.6 µM.
`Nc1nc2c(ncn2CCN(CCP(=O)(O)O)CP(=O)(O)O)c(=O)[nH]1` showed a Ki [1] of 1 µM and a Ki [2] of 2 µM.
`O=c1[nH]cnc2c1ncn2CCN(CCP(=O)(O)O)CC(O)CO` (configuration not stated) gave a Ki [1] of 5 µM and a Ki [2] of 3.8 µM.
In the case of `O=c1[nH]cnc2c1ncn2CCN(CCP(=O)(O)O)CP(=O)(O)O`, the Ki [1] is reported as 6 µM and the Ki [2] is reported as 10 µM.
For `O=c1[nH]cnc2c1ncn2CCN(CCOCc1ccccc1)CCP(=O)(O)O`, the Ki [1] was 4.3 µM and the Ki [2] was 13 µM.
`CCOC(=O)[C@H](Cc1ccccc1)NP(=O)(CCN(CCC(=O)OC)CCn1cnc2c(=O)[nH]cnc21)N[C@@H](Cc1ccccc1)C(=O)OCC` gave an IC50 (Plasmodium falciparum [3]) of 2.9 µM, a CC50 at 96 h [4] of over 300 µM and a CC50 at 96 h [5] of 70 µM. For the same compound, the CC50 at 96 h [6] was 212 µM and the IC50 (Plasmodium falciparum [7]) was 3.5 µM.
For `CCOC(=O)[C@H](Cc1ccccc1)NP(=O)(CCN(CCCC#N)CCn1cnc2c(=O)[nH]cnc21)N[C@@H](Cc1ccccc1)C(=O)OCC`, the IC50 (Plasmodium falciparum [3]) was 5.5 µM, the CC50 at 96 h [4] was 102 µM and the CC50 at 96 h [5] was 30 µM. For the same compound, the CC50 at 96 h [6] was 89 µM and the IC50 (Plasmodium falciparum [7]) was 4.2 µM.
`CC(C)OC(=O)[C@H](Cc1ccccc1)NP(=O)(CCN(CCOCc1ccccc1)CCn1cnc2c(=O)[nH]cnc21)N[C@@H](Cc1ccccc1)C(=O)OC(C)C` gave an IC50 (Plasmodium falciparum [3]) of 2.8 µM, a CC50 at 96 h [4] of 13 µM and a CC50 at 96 h [5] of 23 µM. The CC50 at 96 h [6] was 18 µM and the IC50 (Plasmodium falciparum [7]) was 1.5 µM.
`CCOC(=O)[C@H](Cc1ccccc1)NP(=O)(CCN(CCn1cnc2c(=O)[nH]cnc21)CP(=O)(N[C@@H](Cc1ccccc1)C(=O)OCC)N[C@@H](Cc1ccccc1)C(=O)OCC)N[C@@H](Cc1ccccc1)C(=O)OCC` showed an IC50 (Plasmodium falciparum [3]) of 1.6 µM, a CC50 at 96 h [4] of 23 µM and a CC50 at 96 h [5] of 41 µM. It also gave a CC50 at 96 h [6] of 25 µM and an IC50 (Plasmodium falciparum [7]) of 4.7 µM.
`CCOC(=O)[C@H](Cc1ccccc1)NP(=O)(CCN(CCn1cnc2c(=O)[nH]cnc21)CCP(=O)(N[C@@H](Cc1ccccc1)C(=O)OCC)N[C@@H](Cc1ccccc1)C(=O)OCC)N[C@@H](Cc1ccccc1)C(=O)OCC` gave an IC50 (Plasmodium falciparum [3]) of 2.7 µM, a CC50 at 96 h [4] of 48 µM and a CC50 at 96 h [5] of 79 µM. It also gave a CC50 at 96 h [6] of 48 µM and an IC50 (Plasmodium falciparum [7]) of 3.1 µM.
In the case of `CCOC(=O)[C@H](Cc1ccccc1)NP(=O)(CCN(CCC(=O)OC)CCn1cnc2c(=O)[nH]c(N)nc21)N[C@@H](Cc1ccccc1)C(=O)OCC`, the IC50 (Plasmodium falciparum [3]) is reported as 5.6 µM, the CC50 at 96 h [4] is reported as over 300 µM and the CC50 at 96 h [5] is reported as over 300 µM. The CC50 at 96 h [6] was over 300 µM and the IC50 (Plasmodium falciparum [7]) was 11.8 µM.
In the case of `CCOC(=O)[C@H](Cc1ccccc1)NP(=O)(CCN(CCCC(=O)OC)CCn1cnc2c(=O)[nH]c(N)nc21)N[C@@H](Cc1ccccc1)C(=O)OCC`, the IC50 (Plasmodium falciparum [3]) is reported as 5.7 µM, the CC50 at 96 h [4] is reported as 234 µM and the CC50 at 96 h [5] is reported as at least 232 µM. For the same compound, the CC50 at 96 h [6] was at least 246 µM and the IC50 (Plasmodium falciparum [7]) was 8.6 µM.
Compound `CC(C)OC(=O)[C@H](Cc1ccccc1)NP(=O)(CCN(CCOCc1ccccc1)CCn1cnc2c(=O)[nH]c(N)nc21)N[C@@H](Cc1ccccc1)C(=O)OC(C)C` has an IC50 (Plasmodium falciparum [3]) of 2.9 µM, a CC50 at 96 h [4] of 17 µM and a CC50 at 96 h [5] of 20 µM. The CC50 at 96 h [6] was 23 µM and the IC50 (Plasmodium falciparum [7]) was 1.6 µM.
For `CCOC(=O)[C@H](Cc1ccccc1)NP(=O)(CCN(CCn1cnc2c(=O)[nH]c(N)nc21)CP(=O)(N[C@@H](Cc1ccccc1)C(=O)OCC)N[C@@H](Cc1ccccc1)C(=O)OCC)N[C@@H](Cc1ccccc1)C(=O)OCC`, the IC50 (Plasmodium falciparum [3]) was 4.6 µM, the CC50 at 96 h [4] was 65 µM and the CC50 at 96 h [5] was over 300 µM. For the same compound, the CC50 at 96 h [6] was 56 µM and the IC50 (Plasmodium falciparum [7]) was 10.4 µM.
With `CCOC(=O)[C@H](Cc1ccccc1)NP(=O)(CCN(CCn1cnc2c(=O)[nH]c(N)nc21)CCP(=O)(N[C@@H](Cc1ccccc1)C(=O)OCC)N[C@@H](Cc1ccccc1)C(=O)OCC)N[C@@H](Cc1ccccc1)C(=O)OCC` the IC50 (Plasmodium falciparum [3]) was 7.4 µM, the CC50 at 96 h [4] was 51 µM and the CC50 at 96 h [5] was 144 µM. The CC50 at 96 h [6] was 53 µM and the IC50 (Plasmodium falciparum [7]) was 6.3 µM.
